Screening results: PubChem BioAssay, Broad Institute
Compounds with a hit are over-represented: about 5.9% of the library has one in this group of screens.
T cruzi growth-1: inhibitors of T. cruzi proliferation; inhibition, % at 8.34 µM; T. cruzi beta-gal in NIH3T3, GalScreen luminescence, 90 h; 77,000 compounds, 5.9% hits;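 active means mean inhibition above about 93%, with at least 55% of replicates each passing it, limit read from the data, passing the limit was not always enough; inconclusive means only one of those two conditions holds; inactive means neither condition holds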
IDH1 R132H inh: inhibitors of human IDH1 R132H | AID 624101 | inhibition, % at 10 µM | IDH1 R132H reductase, diaphorase/resazurin fluorescence, 60 min | 70,000 compounds, 0.18% hits; in the data active means inhibition above about 34%; inconclusive means no clear call, values can overlap the other calls; inactive means below about 11%;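 further: 0% = DMSO and 100% = no enzyme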
Target sequence (O75874 whole entry R132H): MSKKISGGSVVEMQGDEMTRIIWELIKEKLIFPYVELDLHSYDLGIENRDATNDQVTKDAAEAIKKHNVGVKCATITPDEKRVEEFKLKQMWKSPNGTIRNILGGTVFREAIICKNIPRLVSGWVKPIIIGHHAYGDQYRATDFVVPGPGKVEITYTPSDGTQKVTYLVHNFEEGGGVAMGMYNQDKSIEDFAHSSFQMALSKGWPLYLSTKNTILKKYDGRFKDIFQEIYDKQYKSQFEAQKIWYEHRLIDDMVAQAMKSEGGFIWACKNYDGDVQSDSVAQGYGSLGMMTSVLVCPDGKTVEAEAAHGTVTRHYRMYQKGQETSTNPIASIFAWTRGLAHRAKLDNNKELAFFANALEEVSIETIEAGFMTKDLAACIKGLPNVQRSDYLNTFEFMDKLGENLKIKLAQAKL
GASC1 inh: inhibitors of human demethylase GASC-1 KDM4C; Q9H3R0; GST-KDM4C 2-372, H3K9me3 peptide, LANCE TR-FRET; inhibition, % at 12.5 µM; 96,000 compounds, 0.15% hits; AID 720574;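 active means mean replicate inhibition above about 25%, with at least 55% of replicates also reaching it, limit read from the data, passing the limit was not always enough; inconclusive means only one of those two conditions met; inactive means neither condition met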
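Material: N-terminal GST-fused human GASC-1 (KDM4C) fragment, residues 2-372. Input: 10 nM enzyme. Incubation: enzyme reaction 30 min, then detection 60 min, both room temperature. Doses: one test concentration per compound. Read-out basis: inhibition from TR-FRET ratio decrease. Detection: LANCE TR-FRET, excitation 340 nm, emissions 618 and 671 nm.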
Pf Dd2 growth: inhibitors of Plasmodium falciparum Dd2 growth. activity change, % at 10 µM. P. falciparum Dd2 growth, SYBR Green, 72 h; stronger effect = lower value. 94,000 compounds, 2.3% hits. AID 1159554; in the data active means activity change below about -80%; inconclusive means no clear call, values can overlap the other calls
T cruzi growth-2: blocks T. cruzi growth in NIH3T3 host cells | 5,600 compounds, 72% hits | T. cruzi beta-gal in NIH3T3, GalScreen luminescence, 90 h | shares compounds with T cruzi growth-1 | inhibition, % at 8.35 µM | AID 651739;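 active means mean replicate inhibition above about 95% and at least 55% of replicates individually reaching it, limit read from the data; inconclusive means only one of the two criteria is met; inactive means neither criterion is met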
T cruzi growth-3: blocks T. cruzi growth in NIH3T3 host cells; T. cruzi beta-gal in NIH3T3, GalScreen luminescence, 90 h; 5,600 compounds, 21% hits; shares compounds with T cruzi growth-1; inhibition, % at 2.09 µM;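 active means mean inhibition above about 95%, with at least 55% of replicates also reaching it, limit read from the data; inconclusive means meets just one of the two conditions; inactive means meets neither condition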;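 further: plate controls were neutral control median for no effect and positive control median for full effect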
3T3 cytotox: cytotoxicity in mouse NIH/3T3 fibroblasts; shares compounds with T cruzi growth-1; NIH/3T3 viability, CellTiter-Glo ATP luminescence, 90 h; cytotoxicity (signal decrease), % at 8.35 µM; 5,600 compounds, 14% hits; AID 651742;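 active means mean signal decrease across replicates above about 35% based on untreated-well scatter, with enough replicates individually passing, limit read from the data; inconclusive means no rule stated though some were filed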;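 further: 0% = median of neutral control wells and 100% = median of positive control wells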
3T3 cytotox 2: cytotoxicity in mouse NIH/3T3 fibroblasts; shares compounds with T cruzi growth-1; NIH/3T3 viability, CellTiter-Glo ATP luminescence, 90 h; inhibition, % at 24.9 µM; 5,600 compounds, 56% hits;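 active means mean loss of cell viability signal at or above a set limit, and enough replicates individually reaching it; inconclusive means meets only the mean limit or only the replicate share; inactive means meets neither condition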;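 further: 0% = median of neutral control wells and 100% = median of positive control wells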
* hit, by the source's call.

For COc1cccc(-n2nnnc2SCC(=O)Nc2c(C)cc(C)cc2C)c1 the results were IDH1 R132H inh 0.0.
Screening O=C(NCCCN1CCOCC1)c1cc2cc([N+](=O)[O-])ccc2oc1=O returned IDH1 R132H inh 0.1.
`C[C@H](CO)N1C[C@H](C)[C@H](CN(C)C(=O)Nc2ccccc2)OCCCC[C@H](C)Oc2ccc(NS(=O)(=O)c3ccc(Cl)cc3)cc2C1=O` gave T cruzi growth-1 124.1*, GASC1 inh 78.7*, Pf Dd2 growth -56.2, T cruzi growth-2 110.3*, T cruzi growth-3 77.8, 3T3 cytotox 18.7 and 3T3 cytotox 2 29.4.
O=C(NCc1cccnc1)c1cnn2c1NC(c1ccccc1)CC2C(F)(F)F (stereo unspecified) was read as IDH1 R132H inh 2.7.
For COc1ccccc1-c1ccc([C@@H]2[C@@H](C#N)N(C(=O)C3CC3)[C@H]2CO)cc1 the results were T cruzi growth-1 103.8*, GASC1 inh -1.6, Pf Dd2 growth 7.7, T cruzi growth-2 41.9, T cruzi growth-3 41.0, 3T3 cytotox 5.5 and 3T3 cytotox 2 20.9.
For COc1cccc(NC(=O)CSc2nnnn2C)c1 the results were IDH1 R132H inh 0.5.
`Cc1ccc(S(=O)(=O)Nc2ccc3c(c2)C(=O)N([C@@H](C)CO)C[C@@H](C)[C@H](CN(C)Cc2ccc4c(c2)OCO4)OCCCC[C@H](C)O3)cc1` gave T cruzi growth-1 72.0, GASC1 inh -1.0 and Pf Dd2 growth -67.0.
For C[C@H](CO)N1C[C@H](C)[C@H](CN(C)Cc2ccc(-c3ccccc3)cc2)Oc2cc(C#C[C@@H](C)O)ccc2S1(=O)=O the results were T cruzi growth-1 102.6*, IDH1 R132H inh -0.1, GASC1 inh -0.2, Pf Dd2 growth -66.9, T cruzi growth-2 96.0*, T cruzi growth-3 114.9*, 3T3 cytotox 52.2* and 3T3 cytotox 2 102.3*.
Screening C[C@@H]1CN([C@H](C)CO)C(=O)c2cc(NS(C)(=O)=O)ccc2O[C@@H](C)CCCCO[C@@H]1CN(C)C(=O)CCCN(C)C returned T cruzi growth-1 99.5*, GASC1 inh 0.8, Pf Dd2 growth 23.1, T cruzi growth-2 54.4, T cruzi growth-3 -0.2, 3T3 cytotox 17.7 and 3T3 cytotox 2 -1.6.
Screening COCC#Cc1ccc([C@H]2[C@@H](CO)N3CCCCN(Cc4cncnc4)C[C@H]23)cc1 returned T cruzi growth-1 108.8*, GASC1 inh 0.4, Pf Dd2 growth 28.0, T cruzi growth-2 111.6*, T cruzi growth-3 56.0, 3T3 cytotox 17.3 and 3T3 cytotox 2 15.2.
O=C(Nc1ccc(F)cc1)N1CCCCN2[C@H](CO)[C@H](c3ccc(-c4ccccc4F)cc3)[C@H]2C1 was read as T cruzi growth-1 54.4 and Pf Dd2 growth -16.8.
`COc1ccccc1-c1ccc2c(c1)[C@@H]1[C@@H](CCN1C(=O)C1CC1)[C@H](CO)N2` gave T cruzi growth-1 inconclusive, GASC1 inh 1.3, Pf Dd2 growth 2.9, T cruzi growth-2 106.7*, T cruzi growth-3 inconclusive, 3T3 cytotox -15.7 and 3T3 cytotox 2 -28.1.
For Cc1ccccc1-c1ccc([C@H]2[C@@H](CO)N3CCCCN(S(=O)(=O)c4cn(C)cn4)C[C@@H]23)cc1 the results were T cruzi growth-1 114.9*, GASC1 inh 0.9, Pf Dd2 growth 20.9, T cruzi growth-2 3.1, T cruzi growth-3 -25.1, 3T3 cytotox 1.0 and 3T3 cytotox 2 31.8*.
Screening O=C(Nc1cccc(Br)c1)C1CN(S(=O)(=O)c2ccccc2)CCN1S(=O)(=O)c1ccccc1 (stereo unspecified) returned IDH1 R132H inh 0.0.
Screening C/C=C/c1ccc2c(c1)O[C@H](CN(C)Cc1ccccc1F)[C@H](C)CN([C@H](C)CO)S2(=O)=O returned T cruzi growth-1 109.5*, IDH1 R132H inh 0.0, GASC1 inh 0.2, Pf Dd2 growth -1.2, T cruzi growth-2 102.5*, T cruzi growth-3 68.6, 3T3 cytotox 26.9 and 3T3 cytotox 2 105.5*.
`COc1ccccc1NC(=O)Cn1cc(C(=O)c2ccccc2F)c2ccccc21` gave IDH1 R132H inh 0.3.
`C[C@@H]1CN([C@@H](C)CO)C(=O)c2cc(/C=C/c3ccccc3)cnc2O[C@@H]1CN(C)Cc1ccncc1` gave T cruzi growth-1 67.7, IDH1 R132H inh 0.0, GASC1 inh -2.2 and Pf Dd2 growth -25.9.
For COc1cccc(C(=O)Nc2ccc3c(c2)OC[C@@H](C)N(CCc2ccccc2)C[C@@H](C)[C@@H](OC)CN(C)C3=O)c1 the results were T cruzi growth-1 67.7, IDH1 R132H inh -0.2, GASC1 inh 0.9 and Pf Dd2 growth -54.6.
For C[C@H]1CN([C@@H](C)CO)S(=O)(=O)c2ccc(C#Cc3cccc(F)c3)cc2O[C@@H]1CN(C)S(=O)(=O)c1ccccc1F the results were T cruzi growth-1 104.1*, IDH1 R132H inh 0.4, GASC1 inh -0.4, Pf Dd2 growth -69.1, T cruzi growth-2 103.9*, T cruzi growth-3 102.7*, 3T3 cytotox 23.0 and 3T3 cytotox 2 60.0*.
Screening Cc1nc(SCCC(=O)Nc2ccccc2C#N)nc2cc3c(cc12)CCC3 returned IDH1 R132H inh -0.3.
For CCc1csc(N2[C@@H](C#N)[C@@H](c3ccc(-c4ccc(F)cc4)cc3)[C@@H]2CO)n1 the results were T cruzi growth-1 97.6*, GASC1 inh -2.5, Pf Dd2 growth -0.2, T cruzi growth-2 97.8*, T cruzi growth-3 72.9, 3T3 cytotox 48.6* and 3T3 cytotox 2 83.1*.
Screening O=C(Cn1c2ccccc2n2ncnc12)c1ccc(-c2ccccc2)cc1 returned IDH1 R132H inh -0.6.
Screening C[C@H](CO)N1C[C@H](C)[C@H](CN(C)S(=O)(=O)c2ccc(F)cc2)Oc2cc(-c3cccc(F)c3)ccc2S1(=O)=O returned T cruzi growth-1 123.8*, IDH1 R132H inh -1.3, GASC1 inh 0.1, Pf Dd2 growth -59.5, T cruzi growth-2 98.1*, T cruzi growth-3 94.6, 3T3 cytotox 19.6 and 3T3 cytotox 2 54.0*.
O=C1c2ccccc2C2=Nc3ccccc3SC(c3ccsc3)C12 (stereo unspecified) was read as IDH1 R132H inh 0.4.
